Source: ChEMBL document CHEMBL3853289, “Eucarobustols A-I, Conjugates of Sesquiterpenoids and Acylphloroglucinols from Eucalyptus robusta” (J Nat Prod, 2016)

Experiments:
[1] = Cytotoxicity against human HL60 cells assessed as reduction in cell viability after 72 hrs by MTT assay; format: functional, cell-based; settings: HL-60, 72 h
Procedure, shortened: (§1)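 Cytotoxicity was tested against the HL-60 human leukemia and A-549 human lung adenocarcinoma lines, with adriamycin as the positive control. Potency was expressed as IC50.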

[2] = Cytotoxicity against human A549 cells assessed as reduction in cell viability incubated for 72 hrs by SRB assay; format: functional, cell-based; settings: A549, 72 h; procedure, shortened: as §1
[3] = molecular target: T1, Tyrosine-protein phosphatase non-receptor type 1 (Homo sapiens, UniProt P18031); assay: Inhibition of PTP1B (unknown origin) using pNPP as substrate after 3 mins by colorimetric analysis
T1 sequence (P18031 whole entry): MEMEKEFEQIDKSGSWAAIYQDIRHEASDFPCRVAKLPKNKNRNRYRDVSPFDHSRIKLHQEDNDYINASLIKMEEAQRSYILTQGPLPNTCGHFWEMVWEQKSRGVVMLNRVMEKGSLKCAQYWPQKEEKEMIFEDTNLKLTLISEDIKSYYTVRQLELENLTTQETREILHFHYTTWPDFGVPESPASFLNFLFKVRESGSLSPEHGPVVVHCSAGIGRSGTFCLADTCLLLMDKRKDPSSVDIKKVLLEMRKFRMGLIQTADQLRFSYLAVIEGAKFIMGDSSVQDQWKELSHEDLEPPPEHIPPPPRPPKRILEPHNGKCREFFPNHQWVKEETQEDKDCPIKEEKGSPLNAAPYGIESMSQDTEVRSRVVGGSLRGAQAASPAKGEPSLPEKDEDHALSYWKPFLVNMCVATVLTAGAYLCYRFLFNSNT

IC50 [3]	Structure (SMILES)	IC50 [1]	IC50 [2]
	CC(C)C[C@H](c1c(O)c(C=O)c(O)c(C=O)c1O)[C@@H]1CC[C@@](C)(O)[C@@H]2[C@@H]3[C@H](CC[C@]21C)C3(C)C	> 10 µM	> 10 µM
	CC(=O)CC[C@@H]1[C@H]([C@H]2C(=O)CC[C@]2(C)[C@H](CC(C)C)c2c(O)c(C=O)c(O)c(C=O)c2O)C1(C)C	> 10 µM	> 10 µM
4.3 µM	CC(C)C[C@@H](c1c(O)c(C=O)c(O)c(C=O)c1O)[C@H]1CC[C@@H](C)[C@@]2(C)C1=CC[C@@H]1[C@H]2C1(C)C		
4.5 µM	CC1=C2CC[C@](C)([C@@H](CC(C)C)c3c(O)c(C=O)c(O)c(C=O)c3O)[C@H]2[C@H]2[C@@H](CC1)C2(C)C	> 10 µM	> 10 µM
	CC(C)C[C@H](c1c(O)c(C=O)c(O)c(C=O)c1O)[C@@]1(C)CC[C@H]2C1=C[C@H](C(C)(C)O)CC[C@H]2C	> 10 µM	> 10 µM
3 µM	CC(C)C[C@H](c1c(O)c(C=O)c(O)c(C=O)c1O)[C@@]1(C)CC=C2[C@H](C)CC[C@@H]3[C@H]([C@@H]21)C3(C)C	> 10 µM	> 10 µM
2.9 µM	C=C(C)[C@@H]1C=C2[C@@H](C)CC[C@@H]([C@@H](CC(C)C)c3c(O)c(C=O)c(O)c(C=O)c3O)[C@]2(C)CC1		
1.6 µM	CC(C)C[C@@H](c1c(O)c(C=O)c(O)c(C=O)c1O)[C@@]1(C)CCC2=C1[C@H]1[C@@H](CC[C@H]2C)C1(C)C	> 10 µM	> 10 µM
	CC(C)C[C@@H](c1c(O)c(C=O)c(O)c(C=O)c1O)[C@@H]1CC[C@@](C)(O)[C@@H]2[C@@H]3[C@H](CC[C@]21C)C3(C)C	> 10 µM	> 10 µM
	CC(C)CC(c1c(O)c(C=O)c(O)c(C=O)c1O)[C@@]1(C)CC[C@H]2C1=C[C@H](C(C)(C)O)CC[C@H]2C (some centres not stated)	> 10 µM	> 10 µM
1.8 µM	CC(C)C[C@@H](c1c(O)c(C=O)c(O)c(C=O)c1O)[C@@]1(C)CC=C2[C@H](C)CC[C@@H]3[C@H]([C@@H]21)C3(C)C	> 10 µM	> 10 µM
4.1 µM	CO[C@]1(C)CC[C@@H]2[C@H]([C@H]3[C@H]1CC[C@]3(C)[C@@H](CC(C)C)c1c(O)c(C=O)c(O)c(C=O)c1O)C2(C)C	> 10 µM	> 10 µM
1.3 µM	CC(C)C[C@H](c1c(O)c(C=O)c(O)c(C=O)c1O)[C@H]1CC[C@@H](C)[C@@]2(C)C1=CC[C@@H]1[C@H]2C1(C)C		
	CC(C)CC(c1c(O)c(C=O)c(O)c(C=O)c1O)C1CC[C@@H](C)C2=C[C@H](C(C)(C)O)CC[C@]21C (some centres not stated)	> 10 µM	> 10 µM
4.3 µM	CC(C)CC(=O)c1c(O)c(C=O)c(O)c(C[C@@]2(C)CC[C@H]3C2=C[C@H](C(C)(C)O)CC[C@H]3C)c1O	> 10 µM	> 10 µM
5.6 µM	CC(C)C[C@@H](c1c(O)c(C=O)c(O)c(C=O)c1O)[C@@]1(C)CC[C@@H]2[C@@H]1[C@H]1[C@@H](CC[C@]2(C)O)C1(C)C	> 10 µM	> 10 µM
	CC(C)C[C@@H](c1c(O)c(C=O)c(O)c(C=O)c1O)[C@@]1(C)CC[C@@H]2[C@@H]1[C@H]1[C@@H](CC[C@@]2(C)O)C1(C)C [MACROCARPAL A]	> 10 µM	> 10 µM
	CC(C)C[C@H](c1c(O)c(C=O)c(O)c(C=O)c1O)[C@@]1(C)CC[C@@H]2[C@@H]1[C@H]1[C@@H](CC[C@@]2(C)O)C1(C)C [MACROCARPAL B]	> 10 µM	> 10 µM
	C=C1CC[C@@H]2[C@H]([C@H]3[C@H]1CC[C@]3(C)[C@@H](CC(C)C)c1c(O)c(C=O)c(O)c(C=O)c1O)C2(C)C [MACROCARPAL C]	> 10 µM	> 10 µM
